In ChEMBL document CHEMBL1133137, “Synthesis and biological effects of a new series of 2-amino-3-benzoylthiophenes as allosteric enhancers of A1-adenosine receptor” (Bioorg Med Chem Lett, 2000):

What was measured:
Format in all cases: functional, cell-based
[1] = molecular target: T1, Adenosine receptor A1 (Homo sapiens) (UniProt P30542); assay: Percentage of response to 10 uM of PD-81723 on CHO cells expressing the cloned human A1-adenosine receptor at 10 uM concentration
T1 sequence (whole entry): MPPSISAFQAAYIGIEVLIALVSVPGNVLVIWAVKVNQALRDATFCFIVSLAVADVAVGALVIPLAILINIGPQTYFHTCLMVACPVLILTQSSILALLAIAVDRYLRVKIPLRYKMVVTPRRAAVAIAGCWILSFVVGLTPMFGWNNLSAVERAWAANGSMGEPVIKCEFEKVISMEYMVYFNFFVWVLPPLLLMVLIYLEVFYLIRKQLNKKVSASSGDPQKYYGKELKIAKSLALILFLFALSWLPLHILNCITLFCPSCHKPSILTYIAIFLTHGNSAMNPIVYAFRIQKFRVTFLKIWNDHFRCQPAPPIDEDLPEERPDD
In short: (§1)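 CHO cells stably expressing recombinant human A1 receptors (~8000 fmol/mg protein), thawed from low-passage frozen stocks, grown to confluence over 48–72 h in Ham's F-12 with 10% FBS and G-418. Test compound incubated 6 min at 36 °C with 0.05–0.1 nM CPA. Reaction stopped with HCl (final 50 mM). cAMP in acid extracts measured by radioimmunoassay. Reduction normalized to the response to 10 μM PD 81,723.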

[2] = molecular target: T1, Adenosine receptor A1 (Homo sapiens); assay: Percentage of response to 10 uM of PD-81723 on CHO cells expressing the cloned human A1-adenosine receptor at 0.1 uM concentration; in short: as §1
[3] = molecular target: T1, Adenosine receptor A1 (Homo sapiens); assay: Percentage of response to 10 uM of PD-81723 on CHO cells expressing the cloned human A1-adenosine receptor at 1 uM concentration; in short: as §1
[4] = molecular target: T1, Adenosine receptor A1 (Homo sapiens); assay: Percentage of response to 10 uM of PD-81723 on CHO cells expressing the cloned human A1-adenosine receptor at 10 uM; An increase of cAmp content of cells; in short: as §1
[5] = molecular target: T1, Adenosine receptor A1 (Homo sapiens); assay: Percentage of response to 10 uM of PD-81723 on CHO cells expressing the cloned human A1-adenosine receptor at 1 uM; An increase of cAmp content of cells; in short: as §1
[6] = molecular target: T1, Adenosine receptor A1 (Homo sapiens); assay: The compound was tested for its percentage of response to 10 uM of PD-81723 on CHO cells expressing the cloned human A1-adenosine receptor at 0.1; change of less than 5% of allosteric enhancement.; in short: as §1
[7] = molecular target: T1, Adenosine receptor A1 (Homo sapiens); assay: The compound was tested for its percentage of response to 10 uM of PD-81723 on CHO cells expressing the cloned human A1-adenosine receptor at 10 uM concentration; change of less than 5% of allosteric enhancement.; in short: as §1
[8] = molecular target: T1, Adenosine receptor A1 (Homo sapiens); assay: The compound was tested for its percentage of response to 10 uM of PD-81723 on CHO cells expressing the cloned human A1-adenosine receptor at 1 uM; change of less than 5% of allosteric enhancement.; in short: as §1
[9] = molecular target: T1, Adenosine receptor A1 (Homo sapiens); assay: Percent response to 10 uM PD-81723 on CHO cells expressing human A1-adenosine receptor at 0.1 uM; An increase of cAmp content of cells; in short: as §1
[10] = molecular target: T1, Adenosine receptor A1 (Homo sapiens); assay: Percentage of response to 10 uM of PD-81723 on CHO cells expressing the cloned human A1-adenosine receptor at 0.1 uM; in short: as §1
[11] = molecular target: T1, Adenosine receptor A1 (Homo sapiens); assay: The compound was tested for its percentage of response to 10 uM of PD-81723 on CHO cells expressing the cloned human A1-adenosine receptor at 1 uM concentration; change of less than 5% of allosteric enhancement.; in short: as §1
[12] = molecular target: T1, Adenosine receptor A1 (Homo sapiens); assay: The compound was tested for its percentage of response to 10 uM of PD-81723 on CHO cells expressing the cloned human A1-adenosine receptor at 0.1 uM concentration; change of less than 5% of allosteric enhancement; in short: as §1
[13] = molecular target: T1, Adenosine receptor A1 (Homo sapiens); assay: The compound was tested for its percentage of response to 10 uM of PD-81723 on CHO cells expressing the cloned human A1-adenosine receptor at 0.1 uM concentration; An increase of cAmp content of cells; in short: as §1
[14] = molecular target: T1, Adenosine receptor A1 (Homo sapiens); assay: The compound was tested for its percentage of response to 10 uM of PD-81723 on CHO cells expressing the cloned human A1-adenosine receptor at 10 uM concentration; An increase of cAmp content of cells; in short: as §1
[15] = molecular target: T1, Adenosine receptor A1 (Homo sapiens); assay: The compound was tested for its percentage of response to 10 uM of PD-81723 on CHO cells expressing the cloned human A1-adenosine receptor at 1 uM; in short: as §1
[16] = molecular target: T1, Adenosine receptor A1 (Homo sapiens); assay: The compound was tested for its percentage of response to 10 uM of PD-81723 on CHO cells expressing the cloned human A1-adenosine receptor at 10 uM; in short: as §1
[17] = molecular target: T1, Adenosine receptor A1 (Homo sapiens); assay: The compound was tested for its percentage of response to 10 uM of PD-81723 on CHO cells expressing the cloned human A1-adenosine receptor at 0.1 uM concentration; change of less than 5% of allosteric enhancement.; in short: as §1
[18] = molecular target: T1, Adenosine receptor A1 (Homo sapiens); assay: The compound was tested for its percentage of response to 10 uM of PD-81723 on CHO cells expressing the cloned human A1-adenosine receptor at 10 uM; change of less than 5% of allosteric enhancement.; in short: as §1
[19] = molecular target: T1, Adenosine receptor A1 (Homo sapiens); assay: The compound was tested for its percentage of response to 10 uM of PD-81723 on CHO cells expressing the cloned human A1-adenosine receptor at 10 uM; An increase of cAmp content of cells; in short: as §1
[20] = molecular target: T1, Adenosine receptor A1 (Homo sapiens); assay: The compound was tested for its percentage of response to 10 uM of PD-81723 on CHO cells expressing the cloned human A1-adenosine receptor at 0.1 uM; An increase of cAmp content of cells; in short: as §1

Row | Response [1] [%] | Response [2] [%] | Response [3] [%] | SMILES | further results
1 | 68 | 14 | 79 | Nc1sc2c(c1C(=O)c1ccc(-c3ccccc3)cc1)CCCC2 | –
2 | 72 | 31 | 53 | Nc1sc2c(c1C(=O)c1ccc(Br)cc1)CCC2 | –
3 | 77 | 16 | 48 | Nc1sc2c(c1C(=O)c1ccccc1)CCCC2 | –
4 | 83 | – | 43 | Nc1sc2c(c1C(=O)c1ccc(F)cc1)CCCC2 | Response [10]: < 5%
5 | 54 | – | 29 | Nc1sc2c(c1C(=O)c1ccccc1)CCCCC2 | Response [13]: Increased cAMP
6 | 68 | 24 | 39 | Nc1sc2c(c1C(=O)c1ccc(Cl)cc1)CCCCCC2 | –
7 | 72 | 25 | 42 | Nc1sc2c(c1C(=O)c1ccc(Cl)cc1)CCCCC2 | –
8 | 71 | – | 44 | COc1ccc(C(=O)c2c(N)sc3c2CCCC3)cc1 | Response [10]: < 5%
9 | 9 | 15 | 12 | Nc1sc2c(c1C(=O)c1ccc(Cl)cc1)CCNC2 | –
10 | 65 | – | 43 | Nc1sc2c(c1C(=O)c1ccc(F)cc1)CCC2 | Response [10]: < 5%
11 | 36 | – | 54 | COc1ccc(C(=O)c2c(N)sc3c2CCCCC3)cc1 | Response [10]: < 5%
12 | 61 | 26 | 36 | Nc1sc2c(c1C(=O)c1ccc(F)cc1)CCCCC2 | –
13 | 82 | 35 | 29 | Nc1sc2c(c1C(=O)c1ccccc1)CCC2 | –
14 | 42 | – | 43 | COc1ccc(C(=O)c2c(N)sc3c2CCC3)cc1 | Response [10]: < 5%
15 | 67 | 50 | 67 | Nc1sc2c(c1C(=O)c1ccc(Br)cc1)CCCC2 | –
16 | 86 | 57 | 58 | Nc1sc2c(c1C(=O)c1ccc(Cl)cc1)CCCC2 | –

The remaining lines, values behind:

Row | SMILES | Response [1] [%] | Response [2] [%] | Response [3] [%] | further results
17 | Nc1sc2c(c1C(=O)c1ccc(Cl)cc1)CCN(C(=O)OCc1ccccc1)C2 | – | – | – | Response [4]: Increased cAMP; Response [5]: Increased cAMP; Response [6]: < 5%
18 | Nc1sc2c(c1C(=O)c1cccc(C(F)(F)F)c1)CCN(Cc1ccccc1)C2 | 85 | 18 | 41 | –
19 | Nc1sc2c(c1C(=O)c1ccc(Cl)cc1)CCC2 | – | – | – | Response [7]: < 5%; Response [8]: < 5%; Response [9]: Increased cAMP
20 | Nc1sc2c(c1C(=O)c1ccc(I)cc1)CCNC2 | – | – | – | Response [7]: < 5%; Response [11]: < 5%; Response [10]: < 5%
21 | Nc1sc2c(c1C(=O)c1ccc(-c3ccccc3)cc1)CCNC2 | – | – | – | Response [4]: Increased cAMP; Response [11]: < 5%; Response [10]: < 5%
22 | Cc1ccc(S(=O)(=O)N2CCc3c(sc(N)c3C(=O)c3ccccc3)C2)cc1 | – | – | – | Response [4]: Increased cAMP; Response [5]: Increased cAMP; Response [9]: Increased cAMP
23 | Nc1sc2c(c1C(=O)c1ccc(-c3ccccc3)cc1)CCN(C(=O)OCc1ccccc1)C2 | – | 14 | 6 | Response [7]: < 5%
24 | Nc1sc2c(c1C(=O)c1ccccc1)CCN(C(=O)OCc1ccccc1)C2 | – | – | – | Response [4]: Increased cAMP; Response [5]: Increased cAMP; Response [9]: Increased cAMP
25 | Cc1sc(N)c(C(=O)c2ccccc2)c1C | 19 | – | – | Response [12]: < 5%; Response [5]: Increased cAMP
26 | Cc1sc(N)c(C(=O)c2cccc(C(F)(F)F)c2)c1C | 100 | 13 | 40 | –
27 | Nc1sc2c(c1C(=O)c1cccc(C(F)(F)F)c1)CCN(CCc1ccccc1)C2 | – | – | – | Response [11]: < 5%; Response [10]: < 5%; Response [14]: Increased cAMP
28 | Nc1sc2c(c1C(=O)c1ccc(Cl)cc1)CCN(CCc1ccccc1)C2 | – | 58 | 32 | Response [4]: Increased cAMP
29 | Nc1sc2c(c1C(=O)c1ccc(Cl)cc1)CCN(CCc1ccc([N+](=O)[O-])cc1)C2 | – | – | – | Response [4]: Increased cAMP; Response [5]: Increased cAMP; Response [15]: 13%; Response [16]: 31%; Response [9]: Increased cAMP
30 | Nc1sc2c(c1C(=O)c1ccc(Br)cc1)CCNC2 | – | – | – | Response [7]: < 5%; Response [11]: < 5%; Response [17]: < 5%
31 | Nc1sc2c(c1C(=O)c1cccc(C(F)(F)F)c1)CCN(CCCc1ccccc1)C2 | 22 | – | 7 | Response [10]: < 5%
32 | Nc1sc2c(c1C(=O)c1ccc(I)cc1)CCC2 | – | – | – | Response [5]: Increased cAMP; Response [18]: < 5%; Response [9]: Increased cAMP
33 | Nc1sc2c(c1C(=O)c1ccccc1)CCN(CCc1ccc([N+](=O)[O-])cc1)C2 | 31 | – | 13 | Response [9]: Increased cAMP
34 | CCOC(=O)CN1CCc2c(sc(N)c2C(=O)c2ccc(Cl)cc2)C1 | – | 10 | – | Response [4]: Increased cAMP; Response [5]: Increased cAMP
35 | Nc1sc2c(c1C(=O)c1ccccc1)SCC2 | 68 | – | – | Response [13]: Increased cAMP; Response [11]: < 5%
36 | Nc1sc2c(c1C(=O)c1ccc(Br)cc1)CCN(C(=O)OCc1ccccc1)C2 | – | – | – | Response [19]: Increased cAMP; Response [5]: Increased cAMP; Response [20]: Increased cAMP
37 | Nc1sc2c(c1C(=O)c1ccc(Cl)cc1)CCN(CCCc1ccccc1)C2 | 31 | 8 | 15 | –
38 | Nc1sccc1C(=O)c1ccccc1 | 28 | 51 | 26 | –
39 | CCOC(=O)CN1CCc2c(sc(N)c2C(=O)c2ccccc2)C1 | – | – | – | Response [4]: Increased cAMP; Response [5]: Increased cAMP; Response [9]: Increased cAMP
40 | Cc1sc(N)c(C(=O)c2ccc(Cl)cc2)c1C | 92 | 30 | 52 | –
41 | Nc1sc2c(c1C(=O)c1ccccc1)CCNC2 | 12 | – | 9 | Response [10]: < 5%
42 | Nc1sccc1C(=O)c1ccc(Cl)cc1 | 25 | 7 | 8 | –
43 | Nc1sc2c(c1C(=O)c1ccc(Cl)cc1)CCN(Cc1ccccc1)C2 | – | – | – | Response [4]: Increased cAMP; Response [5]: Increased cAMP; Response [10]: < 5%
44 | Nc1sc2c(c1C(=O)c1ccc(F)cc1)CCN(C(=O)OCc1ccccc1)C2 | – | – | – | Response [4]: Increased cAMP; Response [5]: Increased cAMP; Response [10]: < 5%
45 | Nc1sc2c(c1C(=O)c1ccc(I)cc1)CCN(C(=O)OCc1ccccc1)C2 | – | – | – | Response [7]: < 5%; Response [11]: < 5%; Response [10]: < 5%
